According to ChEMBL document CHEMBL1150811, “New modified eremophilanes from the roots of Psacalium radulifolium” (J Nat Prod, 2001):
Values after ≈ are worked out from the molar mass of the structure shown.

Columns and labels:
[1] = test system: Pseudomonas aeruginosa; experiment: Antimicrobial activity against Pseudomonas aeruginosa ATCC 27853; type: functional
Method in brief: (§1)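 Agar dilution: each natural product suspended in 10% DMSO and added at various concentrations to melted agar in Petri dishes; plates incubated 24 h at 37 °C; gentamicin and nystatin as reference standards; run in duplicate.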

[2] = test system: Proteus mirabilis; experiment: Antimicrobial activity against Proteus mirabilis ATCC 12453; type: functional; method in brief: as §1
[3] = test system: Candida albicans; experiment: Antimicrobial activity against Candida albicans ATCC 10231; type: functional; method in brief: as §1
[4] = test system: Artemia salina; experiment: Toxicity against Artemia salina; type: organism-based; settings: in vivo
[5] = test system: Escherichia coli; experiment: Antimicrobial activity against Escherichia coli ATCC 8937; type: functional; method in brief: as §1
[6] = test system: Staphylococcus aureus; experiment: Antimicrobial activity against Staphylococcus aureus ATCC 6358

## COc1c2c(c(C)c3c(C)coc13)[C@@H](C)CC=C2
[1]
  MIC: > 400 µg/mL
[2]
  MIC: > 400 µg/mL
[3]
  MIC: > 400 µg/mL
[4]
  LD50: > 1000 ppm
[5]
  MIC: > 400 µg/mL
[6]
  MIC: 400 µg/mL (≈ 1650 µM)

## C[C@H]1CCCc2c(O)c(O)c3c(c21)COC(=O)C3(C)O (mixture of isomers)
[1]
  MIC: > 400 µg/mL
[3]
  MIC: > 400 µg/mL
[4]
  LD50: 230 ppm
[5]
  MIC: > 400 µg/mL
[6]
  MIC: 200 µg/mL

## Cc1coc2c1C(C)(O)C1=C(CCC[C@@H]1C)C2=O (mixture of isomers) [cacalone/epi-cacalone]
[1]
  MIC: > 1000 µg/mL
[2]
  MIC: > 1000 µg/mL
[3]
  MIC: > 1000 µg/mL
[4]
  LD50: 269 ppm
[5]
  MIC: > 1000 µg/mL
[6]
  MIC: 250 µg/mL

## Cc1coc2c(O)c3c(c(Cc4oc5c(O)c6c(c(C)c5c4C)[C@@H](C)CCC6)c12)[C@@H](C)CCC3 [ADENOSTIN A]
[1]
  MIC: > 400 µg/mL
[3]
  MIC: > 400 µg/mL
[4]
  LD50: 230 ppm
[5]
  MIC: > 400 µg/mL
[6]
  MIC: 50 µg/mL (≈ 109 µM)

## Cc1coc2c(O)c3c(c(C)c12)[C@@H](C)CCC3 [CACALOL]
[1]
  MIC: > 400 µg/mL
[2]
  MIC: 12 µg/mL (≈ 52.1 µM)
[3]
  MIC: 12 µg/mL (≈ 52.1 µM)
[4]
  LD50: 12 ppm
[5]
  MIC: 25 µg/mL (≈ 109 µM)
[6]
  MIC: 12 µg/mL (≈ 52.1 µM)

## CC(=O)O[C@@H]1c2c(C)coc2C(=O)C2=CCC[C@H](C)[C@]21C [DECOMPOSTIN]
[1]
  MIC: > 400 µg/mL
[2]
  MIC: > 400 µg/mL
[3]
  MIC: > 400 µg/mL
[4]
  LD50: > 1000 ppm
[5]
  MIC: > 400 µg/mL
[6]
  MIC: > 400 µg/mL

## C/C=C\C(=O)O[C@@H]1c2c(C)coc2C(=O)C2=CCC[C@H](C)[C@]21C [NEOADENOSTYLONE]
[1]
  MIC: > 400 µg/mL
[3]
  MIC: > 400 µg/mL
[4]
  LD50: 21.7 ppm
[5]
  MIC: > 400 µg/mL
[6]
  MIC: > 400 µg/mL

## COc1c2c(c(C)c3c1OC(=O)[C@@]3(C)O)[C@@H](C)CCC2 [RADULIFOLIN B]
[1]
  MIC: > 400 µg/mL
[3]
  MIC: > 400 µg/mL
[4]
  LD50: 52.5 ppm
[5]
  MIC: > 400 µg/mL
[6]
  MIC: 100 µg/mL (≈ 362 µM)
